Laboratory results: publication PMC8341669 (RSC Chemical Biology, 2021)

Assay: CD spectrum / MD helical content of the peptide in the free state
Assay type: physicochemical
Conditions: CD in H2O at 200 μM and MD simulations
Summary of the method: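 Peptide dissolved in HPLC-grade water at 200 μM and CD spectra recorded on a spectropolarimeter. Free peptide in solution MD: steepest-descent minimisation, 1 ns NVT (300 K, V-rescale) and 1 ns NPT (1 bar, Parrinello–Rahman) equilibration with heavy-atom restraints stepped off, then four 200 ns NPT production runs per peptide; PME electrostatics, 10 Å van der Waals cut-off, LINCS constraints.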

RIRREEYLKAIQ [Linear]
α-helical content in the free state: lower α-helical content
